Assay results collected from several papers.
Target: Ephrin type-B receptor 3 (EPHB3, Homo sapiens, UniProt P54753)

With COc1cc2ncnc(Nc3ccc(Oc4ccccc4)cc3C)c2cc1OC the inhibition was 1% (enzyme activity; inhibitor; 1 µM).
With CN(C)C(=O)Cn1cc(-c2nc(C3(c4ccc(-c5cnc(N)nc5)cc4)CC3)no2)cn1 the remaining binding was 95% (cell-free assay; competition with immobilised ligand; 1 µM).
CCN(CC)c1ccc(C2=NNC(=O)CC2C)cc1[N+](=O)[O-] (stereo not drawn) gave a remaining activity of 102% (enzyme activity; inhibitor; 10 µM).
With O=C1Nc2ccc(Cl)cc2C1=Cc1cc(Cl)c(O)c(Cl)c1 the remaining signal was 91% (cell-free assay; 0.5 µM).
The inhibition of CN(c1ncccc1CNc1nc(Nc2ccc3c(c2)CC(=O)N3)ncc1C(F)(F)F)S(C)(=O)=O is reported as 41% (enzyme activity; inhibitor; 1 µM).
With COc1cc(Cl)c(C(=O)N[C@@H](CN[C@H]2CC[C@@H](N)CC2)Cc2ccc(C#N)cc2)cc1-c1ccc(CN[C@H](C)c2ccc(C)cc2)o1 the remaining activity was 97% (enzyme activity; inhibitor; 1 µM).
With Cc1cc(NC(=O)c2cccc(S(F)(F)(F)(F)F)c2)cc(-n2ccn3nc(-c4cccnc4)cc23)c1 the remaining binding was 100% (cell-free assay; competition with immobilised ligand; 1 µM).
COc1cc(Nc2cnc(C#N)c(O[C@H](C)CN(C)C)n2)ncc1-c1cnn(C)c1 gave a remaining activity of 23% (enzyme activity; inhibitor; radiometric; 10 µM).
For Cn1nc(C(=O)NCc2ccc(C(=O)O)cc2)cc1-c1ccc2[nH]ccc2c1, the remaining binding was 100% (cell-free assay; competition with immobilised ligand; 0.1 µM).
Cn1cncc1C1=CN(c2ncnc3[nH]cnc23)CCS1 has an inhibition of 12.8% (enzyme activity; inhibitor; radiometric; 50 nM).
With Cc1ccc(Nc2nccc(N(C)c3ccc4c(C)n(C)nc4c3)n2)cc1S(N)(=O)=O the remaining signal was 71.7% (cell-free assay; 0.5 µM).
CC(C)(C)c1nc(-c2cccc(NS(=O)(=O)c3c(F)cccc3F)c2F)c(-c2ccnc(N)n2)s1 has a remaining activity of 92% (enzyme activity; inhibitor; radiometric; 1 µM).
The remaining signal of Nc1ncnc2occ(-c3ccc(NC(=O)Nc4cc(C(F)(F)F)ccc4F)cc3)c12 is reported as 0% (cell-free assay; 20 µM).
For CC(C)CC(=O)N1CCc2nc(-c3ccc(Br)cc3)nc(N(C)Cc3ccccc3)c2C1, the remaining binding was 100% (cell-free assay; competition with immobilised ligand; 0.1 µM).
The remaining activity of CC(C)(C)C(=O)c1sc(NC2CCCCC2)nc1N is reported as 94% (enzyme activity; inhibitor; 10 µM).
The remaining binding of CN(C(=O)c1ccccc1)c1cc(N(C)c2ccc3c(c2)CCc2ccc(C(=O)NCCN4CCOCC4)cc2C3=O)ccc1F is reported as 94% (cell-free assay; competition with immobilised ligand; 1 µM).
For Cc1ccc(C(=O)NCc2ccsc2)cc1C#Cc1cn(C(C)C)c2ncnc(N)c12, the activity vs control was 100% (enzyme activity; inhibitor; 1 µM).
CCCOc1ccc(OC)c(F)c1C(=O)c1ccc(C(=O)N[C@@H]2CNC[C@H]2NC(=O)c2ccc3[nH]ncc3c2)cc1 has a remaining activity of 102% (enzyme activity; inhibitor; 10 µM).
The remaining activity of CC(C)(O)[C@H]1CC[C@H](Nc2ccc3ncc(-c4cccc(C(F)(F)F)c4)n3n2)CC1 is reported as 87.9% (enzyme activity; inhibitor; 1 µM).
With Cc1ccc(C(=O)Nc2ccc(CN3CCN(C)CC3)c(C(F)(F)F)c2)cc1C#Cc1cnc2cccnn12 the remaining signal was 100% (cell-free assay; 23.5 nM).
For CCCOc1ccc([C@H]2[C@H](C(=O)O)[C@@H](c3ccc4c(c3)OCO4)CN2CC(=O)Nc2c(CC)cccc2CC)cc1, the remaining binding was 97% (cell-free assay; competition with immobilised ligand; 1 µM).
With Oc1cccc(-c2nc(N3CCOCC3)c3oc4ncccc4c3n2)c1 the remaining activity was 127% (enzyme activity; inhibitor; 10 µM).
C#Cc1cccc(Nc2ncnc3cc(OCCOC)c(OCCOC)cc23)c1 has a remaining signal of 58% (cell-free assay; 0.5 µM).
CCN(CC)CCNC(=O)c1c(C)[nH]c(/C=C2\C(=O)Nc3ccc(F)cc32)c1C has an inhibition of 10% (enzyme activity; inhibitor; 10 µM).
The remaining activity of Cc1cnc(NC2CCOCC2)nc1-n1cnc(C(=O)NC(CN)c2cc(F)cc(Cl)c2)c1 (stereo not drawn) is reported as 115% (enzyme activity; inhibitor; radiometric; 1 µM).
CN1CCN(c2cnc3c(C4CCN(C(=O)c5ccc(OC(F)(F)F)cc5N)CC4)ncnc3c2)CC1 has a remaining binding of 100% (cell-free assay; competition with immobilised ligand; 1 µM).
CNC(=O)c1cc(Oc2ccc(NC(=O)Nc3ccc(Cl)c(C(F)(F)F)c3)cc2)ccn1 has an inhibition of 3% (enzyme activity; inhibitor; 0.3 µM).
The remaining activity of O=C(Nc1cnn(-c2csc(C(=O)NC3COC3)c2)c1)Nc1ccccc1Cl is reported as 95.6% (enzyme activity; inhibitor; 5 µM).
For O=c1nc(-c2ccccn2)sc2ccccc12, the remaining binding was 100% (cell-free assay; competition with immobilised ligand; 1 µM).
The remaining signal of COc1cc2ncnc(Nc3ccc(F)c(Cl)c3)c2cc1OCCCN1CCOCC1 is reported as 57.5% (cell-free assay; 0.5 µM).
